This note sets out measurements from ChEMBL document CHEMBL1148783, “Selection of a respiratory syncytial virus fusion inhibitor clinical candidate, part 1: improving the pharmacokinetic profile using the structure-property relationship” (J Med Chem, 2007).

Each structure is given as a SMILES string. pEC50: −log10 of the molar value. Bounds are passed on as bounds.

In series [1] the test system is Respiratory syncytial virus. The series can be described thus: Antiviral activity against RSV in HeLaM cells. Particulars: human respiratory syncytial virus. Format: functional, organism-based. In a few lines: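 HeLaM epithelial-like cells infected with RSV with or without a range of compound concentrations, with virus, cell and cytotoxicity controls and ribavirin as reference in each test. After one week of incubation, viability was read by MTT and spectrophotometric OD. pEC50 was calculated from the OD values.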

A short description of series [2]: Half life (24 to 96 hrs) in Sprague-Dawley rat lung. Format: ADME, tissue-based. The essentials:
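Lung half-life came from IV-dosed male Sprague-Dawley rats (1 mg/kg, 10 min tail-vein infusion), with three animals per time point. Lungs were homogenized in water (1/9 w/v) and analyzed by LC-MS/MS, using the concentrations measured between 24 and 96 h post-dose.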

Series [3] is described as follows: Cytotoxicity against HeLaM cells. Format: cell-based, M-HeLa. Particulars: human.
Series [4] in a line: Drug level in Sprague-Dawley rat lung after 24 hrs. In kind it is ADME, tissue-based. Particulars: read-out: Drug uptake. The essentials:
(§1)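 Male Sprague-Dawley rats (250-300 g) were given a 10 min tail-vein infusion at a final dose of 1 mg/kg. Three rats per time point were killed at 4, 24, 96 and 168 h. Plasma was taken from EDTA blood, and lung was homogenized 1/9 w/v in demineralized water. Samples were stored at ≤-18 °C and quantified by a qualified LC-MS/MS method.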

A short description of series [5]: Drug level in Sprague-Dawley rat lung after 96 hrs. In kind it is ADME, tissue-based. The conditions noted are these: read-out: Drug uptake. In a few lines:
as §1

Series [6] in a line: Drug level in Sprague-Dawley rat plasma after 4 hrs. Format: ADME, cell-free. Particulars: read-out: Drug uptake. In a few lines: as §1
The nature of series [7]: Drug level in Sprague-Dawley rat lung after 4 hrs. In kind it is ADME, tissue-based. The conditions noted are these: read-out: Drug uptake. The essentials:
as §1

Series [8] can be described thus: Drug level in Sprague-Dawley rat plasma after 24 hrs. Particulars: read-out: Drug uptake. In kind it is ADME, cell-free. In a few lines: as §1
A short description of series [9]: Drug level in Sprague-Dawley rat lung after 168 hrs. Particulars: read-out: Drug uptake. Format: ADME, tissue-based. In a few lines:
as §1

Broadly, the pEC50 is the negative decadic logarithm of the EC50, by convention in mol/L. Read a high pEC50 as a small EC50. The half-life is how long it takes for the measured level to halve. A word on the CC50: it is the concentration that lowers cell viability or growth by half. Higher therefore signals better tolerance by the cells.

`Cc1ccc(O)c(Cn2c(NC3CCN(CCO)CC3)nc3c(C)cccc32)n1` gave a pEC50 in [1] of 7.70. Besides, the half-life in series [2] was 29 h. This compound showed a 50% cytotoxic concentration (CC50) in series [3] of more than 100 µM.
For `Cc1cc(C)c2nc(NCC(O)CO)n(Cc3nc(C)ccc3O)c2c1` (stereo not drawn), in that order: 7.40, less than 24 h and 50.1 µM.
In series [1], `Cc1cc(C)c2nc(NCCNc3ccccc3)n(Cc3nc(C)ccc3O)c2c1` showed a negative-log EC50 (pEC50) of less than 4.00. In addition, in series [3], the cytotoxic concentration (CC50) was 3.16 µM.
As to `Cc1ccc(O)c(Cn2c(NC3CCN(CCN4CCCC4)CC3)nc3c(C)cccc32)n1`, in series [1], the pEC50 was 8.00. This compound had a half-life in series [2] of 206 h. The compound also showed a CC50 in [3] of 39.8 µM.
As for `Cc1ccc(O)c(Cn2c(NC3CCN(CCC(=O)O)CC3)nc3c(C)cccc32)n1`, the pEC50 in [1] is 6.80. The half-maximal cytotoxic concentration (CC50) in [3] is more than 100 µM.
Turning to `Cc1ccc(O)c(Cn2c(NC3CCN(CCN)CC3)nc3c(C)cccc32)n1` [JNJ 2408068], the pEC50 in [1] is 9.60. Moreover, the concentration at 24 h in [4] amounted to 559 ng/mL; in series [8] it was 0.33 ng/mL. Besides, in [5], the concentration at 96 h turned out to be 439 ng/mL. In addition, the concentration at 4 h in [6] turned out to be 0.97 ng/mL; in series [7] it was 576 ng/mL. In [2], this compound had a half-life of 153 h. For the same compound, the CC50 in series [3] was more than 100 µM. In addition, the concentration at 168 h in series [9] was 387 ng/mL.
`Cc1cc(C)c2nc(NCCCO)n(Cc3nc(C)ccc3O)c2c1` had a negative logarithm of the EC50 (pEC50) in series [1] of 6.80. In series [3], the CC50 was 63.1 µM.
`Cc1cc(C)c2nc(NCCCN3CCN(C)CC3)n(Cc3nc(C)ccc3O)c2c1` had a negative-log EC50 (pEC50) in series [1] of 7.60. Further, the half-life in series [2] is 80 h. This compound also gave a cytotoxic concentration (CC50) in [3] of 50.1 µM.
Consider `NCCN1CCC(Nc2nc3ccccc3[nH]2)CC1`, for which the results for the concentration at 24 h in [4] and in series [8] were 295 ng/mL and 6.1 ng/mL, respectively. In addition, the concentration at 96 h in [5] came out at 83.7 ng/mL. For the same compound, the concentration at 4 h in series [6] worked out at 11.8 ng/mL; in series [7], 247 ng/mL. The concentration at 168 h in series [9] is 37.8 ng/mL.
Take `Cc1ccc(O)c(Cn2c(NC3CCN(CC(O)CN(C)C)CC3)nc3c(C)cccc32)n1` (stereo not drawn): the pEC50 in series [1] was 8.50. The compound further gave a half-life in [2] of 556 h. Moreover, the CC50 in series [3] is more than 100 µM.
Turning to `Cc1cc(C)c2nc(NCCCN)n(Cc3nc(C)ccc3O)c2c1`, the pEC50 in [1] was 9.60. Also, in series [2], the half-life is 68 h. The compound further showed a 50% cytotoxic concentration (CC50) in series [3] of more than 100 µM.
For `CNS(=O)(=O)CCCN1CCC(Nc2nc3c(C)cccc3n2Cc2nc(C)ccc2O)CC1`, in that order: 7.30, 32 h and 79.4 µM.
Take `Cc1ccc(O)c(Cn2c(NC3CCN(CCC(C)C)CC3)nc3c(C)cccc32)n1`: the pEC50 in series [1] is 6.20. The compound also showed a CC50 in [3] of more than 100 µM.
The like results for `CCCCNc1nc2c(C)cc(C)cc2n1Cc1nc(C)ccc1O` were, in that order, less than 4.00 and 7.94 µM.
In the case of `Cc1ccc(O)c(Cn2cnc3c(C)cccc32)n1`, the concentration at 4 h in series [7] worked out at 3.9 ng/mL.
Turning to `Cc1ccc(O)c(Cn2c(NC3CCN(CCCS(N)(=O)=O)CC3)nc3c(C)cccc32)n1`, in [1], the negative logarithm of the EC50 (pEC50) was 7.90. The same compound gave a half-life in series [2] of 57 h. Also, in [3], the cytotoxic concentration (CC50) was more than 100 µM.
Take `Cc1ccc(O)c(Cn2c(NC3CCN(CC(O)C(C)(C)C)CC3)nc3c(C)cccc32)n1` (stereo not drawn): the pEC50 in [1] was 6.10. Moreover, in [3], it took 39.8 µM to reach half-maximal cytotoxicity (CC50).
Consider `Cc1cc(C)c2nc(NCCCN3CCOCC3)n(Cc3nc(C)ccc3O)c2c1`, for which the negative logarithm of the EC50 (pEC50) in [1] was 6.90. Further, the half-life in series [2] is 14 h. The same compound showed a CC50 in series [3] of 50.1 µM.
Regarding `Cc1ccc(O)c(Cn2c(NC3CCN(C)CC3)nc3c(C)cccc32)n1`, in series [1], the pEC50 is 6.80. Also, it took 50.1 µM to reach half-maximal cytotoxicity in series [3] (CC50).
The like results for `Cc1cc(C)c2nc(NCCc3ccccc3)n(Cc3nc(C)ccc3O)c2c1` were, in that order, less than 4.00 and 6.31 µM.
`Cc1ccc(O)c(Cn2c(NC3CCN(CCN4CCOCC4)CC3)nc3c(C)cccc32)n1` gave a pEC50 in series [1] of 6.80. Also, in series [2], the half-life was 35 h. In series [3], this compound showed a 50% cytotoxic concentration (CC50) of 63.1 µM.
For the compound `Cc1ccc(O)c(Cn2c(NC3CCN(CCN)CC3)nc3ccccc32)n1`, the pEC50 in [1] is 9.50. Moreover, the half-life in series [2] was 211 h. The half-maximal cytotoxic concentration (CC50) in [3] is more than 100 µM.
In series [1], `Cc1ccc(O)c(Cn2c(NC3CCN(CCC(N)=O)CC3)nc3c(C)cccc32)n1` showed a negative logarithm of the EC50 (pEC50) of 7.30. Further, the half-life in [2] is 46 h. Besides, the 50% cytotoxic concentration (CC50) in series [3] is more than 100 µM.
For `CNCCCNc1nc2c(C)cc(C)cc2n1Cc1nc(C)ccc1O`, in that order: 9.20, 93 h and 50.1 µM.
As for `CC(=O)NCCNc1nc2c(C)cc(C)cc2n1Cc1nc(C)ccc1O`, in series [1], the pEC50 is 5.30. In series [3], the CC50 was 12.6 µM.
